The text below walks through data of PubChem BioAssay AID651877 (Broad Institute, 2012).

This experiment has as its system T. cruzi CAI/72 in BESM cells, trypomastigote emergence microscopy. Nature of the experiment: cidal versus static activity on T. cruzi, late-stage follow-up, mechanism study for T. cruzi inhibitor project, imaging, CAI/72 strain, BESM host cells, 20-day treatment (AID 651877). Conditions: stronger effect = higher value. The gist of the method: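 System: bovine embryo skeletal muscle (BESM) cells infected with T. cruzi CAI/72 / Measured by: daily light-microscopy check for emerging trypomastigotes / Measure: trypomastigote emergence timing, absence indicating cure, delay indicating static effect / Schedule: wash 24 h post-infection, alternate-day dosing 20 days, 38-day washout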

In the case of `C[C@@H]1CN([C@@H](C)CO)C(=O)c2cccc(NC(=O)c3ccncc3)c2O[C@H]1CN(C)Cc1cccc(Cl)c1`, the normalised slope vs benznidazole is 6. For the same molecule, the day of emergence (at 0.25 µM) turned out to be 4 days. The molecule also yielded a day of emergence (at 0.74 µM) of 17 days. Moreover, under “at 2.2 µM”, the day of emergence came to 18 days.

Consider `C[C@H]1CN([C@@H](C)CO)C(=O)c2cccc(NC(=O)c3ccncc3)c2O[C@@H]1CN(C)Cc1ccc(Oc2ccccc2)cc1`, for which the normalised slope vs benznidazole was 70. In addition, the day of emergence (at 0.25 µM) came out at 4 days.

On to `C[C@H](CO)N1C[C@H](C)[C@H](CN(C)Cc2ccc(Oc3ccccc3)cc2)Oc2c(NC(=O)c3ccncc3)cccc2C1=O`, for which the normalised slope vs benznidazole is 70. Under “at 0.25 µM”, the day of emergence is 4 days.

For the molecule `C[C@@H]1CN([C@@H](C)CO)C(=O)c2cccc(NC(=O)c3ccncc3)c2O[C@H]1CN(C)Cc1ccc(Cl)cc1`, the normalised slope vs benznidazole was 6. Besides, the day of emergence (at 0.25 µM) came to 4 days. Where the note is “at 0.74 µM”, the day of emergence worked out at 15 days. The day of emergence (at 2.2 µM) is 17 days.

In the case of `C[C@@H]1CN([C@H](C)CO)C(=O)c2cccc(NC(=O)c3ccncc3)c2O[C@H]1CN(C)Cc1ccccc1`, the normalised slope vs benznidazole was 70. Further, the day of emergence (at 0.25 µM) turned out to be 4 days.

Consider `C[C@@H]1CN([C@@H](C)CO)C(=O)c2cccc(NC(=O)c3ccncc3)c2O[C@H]1CN(C)Cc1ccc(Oc2ccccc2)cc1`, for which the normalised slope vs benznidazole was 20. Moreover, the day of emergence (at 0.25 µM) is 4 days. Under “at 0.74 µM”, the day of emergence was more than 37 days.

Regarding `CC(C)N1C[C@@H](C)[C@H](CN(C)Cc2cccc(Oc3ccccc3)c2)Oc2c(NC(=O)c3ccncc3)cccc2C1=O`, the normalised slope vs benznidazole is 66. Where the note is “at 0.25 µM”, this molecule displayed a day of emergence of 18 days.

On to `O=C(Cn1ccnc1[N+](=O)[O-])NCc1ccccc1`, for which the normalised slope vs benznidazole is 8. The same molecule showed a day of emergence (at 0.25 µM) of -14 days. The day of emergence (at 0.74 µM) came to 1 days. Also, the day of emergence (at 2.2 µM) is 6 days.

For the molecule `C[C@@H]1CN([C@H](C)CO)C(=O)c2cccc(NC(=O)c3ccncc3)c2O[C@H]1CN(C)Cc1ccc(Oc2ccccc2)cc1`, the normalised slope vs benznidazole is 5.6. The molecule also registered a day of emergence (at 0.25 µM) of 4 days. The same molecule came in with a day of emergence (at 0.74 µM) of 30 days. Also, the day of emergence (at 2.2 µM) is more than 37 days.

Regarding `C[C@H]1CN([C@@H](C)CO)C(=O)c2cccc(NC(=O)c3ccncc3)c2O[C@H]1CN(C)Cc1ccc(Oc2ccccc2)cc1`, the normalised slope vs benznidazole was 70. The day of emergence (at 0.25 µM) is 4 days.
